Calls of active or inactive are those of the source. The rule behind the calls is not given here.
What was measured:
Format in all cases: functional, cell-based
[1] = system: HT-29; assay: Apoptosis induction in human HT29 cells after 24 hrs; settings: HT-29, 24 h
Outline: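 HT29 cells seeded at 25 000/well and attached 24 h, then exposed for 24 h at 37 C to compound (0-1000 M, added from DMSO; final DMSO 0.5%, 1.0% at 600 µM). Cells harvested, stained with PI, and 10 000 events counted by flow cytometry. PI-negative cells scored as living and EC50 fitted from the curves. Mean of 3-4 independent experiments.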

[2] = system: HT-29; assay: Induction of PARP cleavage in human HT29 cells after 8 hrs
Outline: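 HT29 cells incubated 8 h with a range of compound concentrations. The 116 kDa PARP cleavage was detected by Western blot.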

[3] = system: SW480; assay: Inhibition of serum-induced expression of cyclin D in human SW480 cells after 5 hrs
Outline: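 SW480 cells starved of serum overnight, then stimulated with serum for 5 h with or without a range of compound concentrations. Cyclin D1 level read by Western blot.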

[4] = system: HT-29; assay: Induction of DNA fragmentation in human HT29 cells after 48 hrs by Nicoletti assay
Outline: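 HT29 cells seeded 25 000/well, attached 24 h, then treated with compound for 48 h. Trypsinized, resuspended in Nicoletti buffer (0.1% Tx-100, 0.1% Na citrate, 50 g/mL PI), held overnight at 4 C. DNA content of nuclei measured by FACS to assess fragmentation.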

[5] = system: HT-29; assay: Effect on cell death in HT29 cells pretreated with GSH synthesis inhibitor BSO; settings: Homo sapiens
Outline: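 HT29 cells seeded 25 000/well, attached 24 h; 200 µM BSO for 4 h at 37 C, washed, then medium with or without EtGSH (10 mM) 3 h, washed. Then compound in DMSO (final 0.5%) for 24 h at 37 C; cells harvested, stained with PI, 10 000 events by flow cytometry; PI-negative cells counted as living. Mean of four independent experiments, standard deviations.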

EC50 [1] [µM]	SMILES	Activity [2]	Activity [3]	Activity [4]	Activity [5]
107	CC(=O)Oc1ccccc1C(=O)Oc1ccc(CO[N+](=O)[O-])cc1	Active	Active	Active	Active
9.3	CC(=O)Oc1ccc(CO[N+](=O)[O-])cc1	Active	Active	–	–
> 1000	CC(=O)N[C@@H](C(=O)O)C(C)(C)SN=O	–	–	–	–
40.1	CC(=O)Oc1ccccc1C(=O)Oc1ccc(CCl)cc1	Active	Active	–	–
> 1000	CC(=O)Oc1ccccc1C(=O)O [ASPIRIN]	–	–	–	–
1000	CC(=O)Oc1ccccc1C(=O)Oc1cccc(CO[N+](=O)[O-])c1 [NCX-4016]	–	inactive	–	–
> 1000	CC(=O)Oc1ccccc1C(=O)Oc1cccc(CO)c1	–	–	–	–

SMILES	EC50 [1] [µM]	Activity [2]	Activity [3]	Activity [4]	Activity [5]
CC(=O)Oc1ccc(CCl)cc1	8.7	Active	Active	Active	Active

— ChEMBL document CHEMBL1139864, “Chemical insights in the concept of hybrid drugs: the antitumor effect of nitric oxide-donating aspirin involves a quinone methide but not nitric oxide nor aspirin” (J Med Chem, 2007)
